Experiments:
Format in all cases: biochemical
WT SaPC [1] = target: T1, WT SaPC (Staphylococcus aureus, UniProt A0A0H3JRU9); assay: Pyruvate carboxylation assay; conditions: for EC50: Ka (apparent activation constant)
K46A SaPC [2] = target: T2, K46A SaPC (Staphylococcus aureus, UniProt A0A0H3JRU9, K46A); assay: Pyruvate carboxylation assay
E418A SaPC [3] = target: T3, E418A SaPC (Staphylococcus aureus, UniProt A0A0H3JRU9, E418A); assay: Pyruvate carboxylation assay; conditions: up to 4 mM acetyl-CoA and 30 mM CoA
R21A SaPC [4] = target: T4, R21A SaPC (Staphylococcus aureus, UniProt A0A0H3JRU9, R21A); assay: Pyruvate carboxylation assay
K411A SaPC [5] = target: T5, K411A SaPC (Staphylococcus aureus, UniProt A0A0H3JRU9, K411A); assay: Pyruvate carboxylation assay
WT SaPC [6] = target: T1, WT SaPC; assay: ADP phosphorylation assay
K411A SaPC [7] = target: T5, K411A SaPC; assay: ADP phosphorylation assay
WT SaPC [8] = target: T1, WT SaPC; assay: Pyruvate carboxylation inhibition assay with CT domain inhibitors
Summary of the method: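 WT SaPC (5 μg/mL) was pre-incubated with inhibitor and acetyl-CoA, and the reaction was started with 10× substrate mix (final 25 mM NaHCO3, 2.5 mM ATP, 12 mM pyruvate). MDH-coupled (10 U/mL MDH, 0.12 mM NADH); change in A340 monitored. Inhibitor 0–1 mM or 0–50 mM by compound. MDH-only controls. Triplicate; SD of three trials.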

R21A SaPC [9] = target: T4, R21A SaPC; assay: Pyruvate carboxylation inhibition assay with CT domain inhibitors; conditions: 2.5 mM acetyl-CoA vs none
K46A SaPC [10] = target: T2, K46A SaPC; assay: as above; conditions: 2.5 mM acetyl-CoA vs none
E418A SaPC [11] = target: T3, E418A SaPC; assay: as above
[12] = Acyl-CoA + 20 mM L-aspartate, Table 1

Row | Compound | h (Hill coefficient) (WT SaPC [1]; [12]) | h (Hill coefficient) (WT SaPC [1]; Acyl-CoA alone, Table 1) | EC50 (WT SaPC [1]; [12]) [µM] | EC50 (WT SaPC [1]; WT SaPC, Table 2 series) [µM] | increase of apparent Ka in the presence of L-aspartate (WT SaPC [1]; WT SaPC, 20 mM L-aspartate vs none) | EC50 (K46A SaPC [2]) [µM] | activation of pyruvate carboxylation (E418A SaPC [3]) | EC50 (R21A SaPC [4]) [µM] | EC50 (K411A SaPC [5]) [µM] | EC50 (WT SaPC [6]) [µM] | EC50 (K411A SaPC [7]) [µM] | change of potency in the presence of acetyl-CoA (WT SaPC [8]; SaPC, CT domain inhibitors) | increase in the IC50 for oxalate inhibition (WT SaPC [8]; WT SaPC, acetyl-CoA at ~7 times the Ka value (10 μM, Figure 6C)) | increase in the IC50 for oxalate inhibition (WT SaPC [8]; WT SaPC, in the presence of CoA (500 μM, Figure 6B)) | change of the IC50 for oxalate inhibition (WT SaPC [8]; WT SaPC, in the presence of L-aspartate (5 mM, Figure 6B)) | increase in the IC50 for oxalate inhibition (WT SaPC [8]; WT SaPC, saturating acetyl-CoA vs none) [fold] | increase in the IC50 for oxalate inhibition (R21A SaPC [9]) [fold] | increase in the IC50 for oxalate inhibition (K46A SaPC [10]) [fold] | inhibition of pyruvate carboxylation (E418A SaPC [11]) | change of inhibition in the presence of acetyl-CoA (E418A SaPC [11]; 500 μM acetyl-CoA)
1 | CC(C)(COP(=O)(O)OP(=O)(O)OC[C@H]1O[C@@H](n2cnc3c(N)ncnc32)[C@H](O)[C@@H]1OP(=O)(O)O)[C@@H](O)C(=O)NCCC(=O)NCCS [CoA] | 1.8 ± 0.2 | 1.4 ± 0.2 | 130 ± 10 | 49 ± 7 | ~ 4 fold | 1500 ± 100 | unresponsive to activation | 1800 ± 53 | 100 ± 4.8 | 320 ± 30 | 420 ± 30 |  |  |  |  |  |  |  |  | 
2 | O=C(O)C(=O)O [oxalate] |  |  |  |  |  |  |  |  |  |  |  | significantly reduced potency | ~ 6 fold | ~ 13 fold | did not alter | > 20 | 8 | 8 | inhibited | unchanged
